# This is a sample that favours compounds with a hit; in the whole collection about 1.8% have one here.
# NPY1 pot ag = NPY-Y1 receptor potentiators or agonists, primary screen, cell-based; Neuropeptide Y receptor type 1 (Homo sapiens), P25929; NPY-Y1 expressing cells, potentiator/agonist activation; activation, % at 3.6 µM; 220,000 compounds, 0.37% hits; in the data active means activation above about 33%, passing the limit was not always enough;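 further: cells stimulated with NPY at EC10 then isoproterenol at EC100; 0% = low agonist plus stimulus and 100% = saturating agonist plus stimulus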
# Target sequence (P25929 whole entry, looked up): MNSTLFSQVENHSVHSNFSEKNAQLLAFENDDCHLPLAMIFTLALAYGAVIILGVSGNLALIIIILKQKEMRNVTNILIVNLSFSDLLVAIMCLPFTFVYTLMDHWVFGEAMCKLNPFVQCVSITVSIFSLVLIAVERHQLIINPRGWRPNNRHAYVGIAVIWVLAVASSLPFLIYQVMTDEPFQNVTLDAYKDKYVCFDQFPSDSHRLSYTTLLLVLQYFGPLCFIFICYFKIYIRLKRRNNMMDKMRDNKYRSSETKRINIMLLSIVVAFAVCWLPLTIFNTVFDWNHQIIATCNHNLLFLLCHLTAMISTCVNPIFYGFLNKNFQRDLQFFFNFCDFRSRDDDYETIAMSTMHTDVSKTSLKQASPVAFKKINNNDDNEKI
# NPY Y2 blocker = NPY-Y2 receptor antagonists, primary screen, cell-based; Neuropeptide Y receptor type 2 (Homo sapiens), P49146; NPY-Y2 expressing cells, antagonist mode; inhibition, % at 2.7 µM; 140,000 compounds, 0.99% hits; in the data active means inhibition above about 17%;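 further: 0% = vehicle with agonist challenge and 100% = reference antagonist with challenge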
# Target sequence (P49146 whole entry, looked up): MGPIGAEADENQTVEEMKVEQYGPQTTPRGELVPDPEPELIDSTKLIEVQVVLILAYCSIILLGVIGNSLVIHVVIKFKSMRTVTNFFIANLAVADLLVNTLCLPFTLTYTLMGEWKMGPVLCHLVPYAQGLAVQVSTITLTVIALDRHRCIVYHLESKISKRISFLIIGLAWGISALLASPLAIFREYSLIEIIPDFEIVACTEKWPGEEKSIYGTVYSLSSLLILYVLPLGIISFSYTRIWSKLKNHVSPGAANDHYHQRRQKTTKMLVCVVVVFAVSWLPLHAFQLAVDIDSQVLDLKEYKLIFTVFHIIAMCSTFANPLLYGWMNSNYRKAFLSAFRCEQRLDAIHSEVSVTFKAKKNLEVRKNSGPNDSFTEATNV
# NPY2 pot ag = NPY-Y2 potentiators or agonists, primary screen, cell-based; activation, % at 3.6 µM; 220,000 compounds, 0.45% hits; cells expressing NPY-Y2, potentiator/agonist read-out; AID 1359, 2008; in the data active means activation above about 27%;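 further: cells stimulated with NPY near EC25 plus isoproterenol at EC100; 0% = vehicle plus submaximal agonist and 100% = vehicle plus saturating agonist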
# NPY-Y1 antag = NPY-Y1 receptor antagonists, primary screen, cell-based; Neuropeptide Y receptor type 1 (Homo sapiens), P25929; HEK293-CNG Y1 cells, membrane potential fluorescence; NPY at EC95, then isoproterenol; inhibition, % at 3.6 µM; 200,000 compounds, 1% hits;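 active means inhibition above the campaign mean inhibition of all tested compounds plus 3 SD, cut at about 20% in these data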;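 further: 0% = DMSO wells given NPY plus isoproterenol and 100% = isoproterenol alone without NPY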
#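 Test system – HEK293 Y1/CNG channel cell line · Also added – NPY agonist 25 nM, then isoproterenol 1 µM plus Ro 20-1724 25 µM · Compound dosing – one concentration, 3.6 µM, in 0.4% DMSO · Schedule – compound incubation 1 h at room temperature, readout 45 min post-stimulation · Technique – fluorescence, membrane potential probe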
# NPY-Y1 pot conf = NPY-Y1 potentiators or agonists, confirmation, cell-based | shares compounds with NPY1 pot ag | cell-based NPY-Y1 potentiator/agonist assay | activation, % at 3.6 µM | 280 compounds, 20% hits | AID 1546, 2009; in the data active means activation above about 45%;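 further: cells challenged with NPY at its EC10 plus isoproterenol stimulus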
# NPY-Y2 counter = NPY-Y2 potentiators or agonists, counter-screen for NPY-Y1 potentiator project, cell-based, fluorescence; shares compounds with NPY1 pot ag; HEK293-CNG cells, membrane-potential fluorescence (FLIPR), 1536-well; activation, % at 3.6 µM; 280 compounds, 20% hits
# NPY-Y1 ag = NPY-Y1 direct agonists without NPY, confirmation, counter-screen for NPY-Y1 potentiator project, cell-based, fluorescence; 280 compounds, 50% hits; HEK293 Y1-CNGC, membrane potential fluorescence, agonist mode; activation, % at 3.6 µM; shares compounds with NPY1 pot ag;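 active means percent activation above the mean of DMSO-only control wells plus 3 SD of those wells, cut at about 18% in these data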;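 further: cells challenged with isoproterenol plus Ro 20-1724 with no NPY in test wells; Y1 agonism lowers isoproterenol-driven cAMP and reduces probe fluorescence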
# NPY-Y2 ag = NPY-Y2 direct agonists without NPY, counter-screen for NPY-Y1 potentiator project, cell-based, fluorescence; HEK293 Y2-CNGC, membrane potential fluorescence, agonist mode; activation, % at 3.6 µM; 280 compounds, 67% hits; shares compounds with NPY1 pot ag;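 active means activation above the solvent-only control wells' mean plus 3 SD, cut at about 11% in these data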;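 further: 0% = DMSO with isoproterenol and 100% = 40 nM NPY maximal response; agonism lowers cAMP so well fluorescence drops in active wells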
# CNGC inh 2 = CNGC cAMP sensor activity inhibitors, counter-screen for NPY-Y1 potentiator/agonist project, cell-based, HEK293-CNG parental, membrane potential fluorescence, Y1 set. shares compounds with NPY1 pot ag. isoproterenol cAMP. inhibition, % at 3.6 µM. 280 compounds, 42% hits. AID 1704, 2009;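 active means inhibition above the mean of stimulated solvent-only control wells plus 3 SD, cut at about 22% in these data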;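 further: 0% = isoproterenol-stimulated DMSO wells and 100% = unstimulated DMSO wells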
# NPY-Y2 confirm = NPY-Y2 potentiators or agonists, confirmation, cell-based. 450 compounds, 20% hits. cell-based NPY-Y2 potentiator/agonist assay. AID 1539, 2009. activation, % at 3.6 µM. shares compounds with NPY2 pot ag
# NPY-Y1 counter = NPY-Y1 potentiators or agonists, counter-screen for NPY-Y2 potentiator project, cell-based, fluorescence | shares compounds with NPY2 pot ag | Y1 HEK293-CNG cells, membrane potential fluorescence | activation, % at 3.6 µM | 450 compounds, 20% hits | AID 1651, 2009; in the data active means activation above about 45%;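 further: cells stimulated with submaximal NPY then isoproterenol with phosphodiesterase inhibitor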
# NPY-Y1 agonist 2 = NPY-Y1 direct agonists, selectivity assay for NPY-Y2 potentiator project, cell-based, fluorescence | activation, % at 3.6 µM | HEK293 Y1-CNGC, membrane potential fluorescence, agonism | shares compounds with NPY2 pot ag | 450 compounds, 37% hits;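 active means activation above the mean of DMSO-only control wells plus 3 SD, cut at about 18% in these data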;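 further: cells stimulated with 1 µM isoproterenol plus the PDE inhibitor Ro 20-1724; 0% = isoproterenol with DMSO and no NPY and 100% = 40 nM NPY; Y1 agonists lower the membrane potential dye signal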
# CNGC inhibitor = CNGC cAMP sensor activity inhibitors, counter-screen for NPY-Y2 potentiator project, cell-based, HEK293-CNG parental, membrane potential fluorescence; AID 1703, 2009; 450 compounds, 32% hits; inhibition, % at 3.6 µM; isoproterenol cAMP; shares compounds with NPY2 pot ag;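 active means inhibition above the control-well mean plus 3 SD of those wells, cut at about 22% in these data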;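 further: 0% = DMSO with isoproterenol and 100% = DMSO without isoproterenol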
# Y2 agonist ctr = NPY-Y2 direct agonists, counter-screen for NPY-Y2 potentiator project, cell-based, fluorescence; shares compounds with NPY2 pot ag; HEK293 Y2/CNGC cells, membrane potential fluorescence, agonist mode; activation, % at 3.6 µM; 450 compounds, 56% hits; AID 1710, 2009;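 active means activation above the mean of solvent-only control wells plus 3 SD, cut at about 10% in these data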;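 further: cells stimulated by isoproterenol with no NPY added so direct agonism is tested; 0% = DMSO with isoproterenol alone and 100% = NPY at EC100 plus isoproterenol; agonism lowers probe fluorescence through less cAMP and CNG channel opening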
# * hit, by the source's call; / = not tested or not shown. Unless noted, no stated cut-off is given here; in the data, active means activation above about 33%; inactive means the rest.
SMILES,NPY1 pot ag,NPY Y2 blocker,NPY2 pot ag,NPY-Y1 antag,NPY-Y1 pot conf,NPY-Y2 counter,NPY-Y1 ag,NPY-Y2 ag,CNGC inh 2,others
CCN(CC)c1cc(C)c2cc(NC(=O)c3cccs3)ccc2n1,35,/,28*,-4,/,/,/,/,/,NPY-Y2 confirm=33;NPY-Y1 counter=53*;NPY-Y1 agonist 2=35*;CNGC inhibitor=45*;Y2 agonist ctr=35*
Fc1ccccc1CSc1nnc(-c2cnccn2)n1Cc1ccco1,-2,8,21,0,/,/,/,/,/,
O=C(Nc1ccc2c(c1)OCCO2)c1cccnc1Oc1ccccc1,-13,/,-5,/,/,/,/,/,/,
CN(C)/C=C/C(=O)c1ncc(C(F)(F)F)cc1Cl,2,/,28*,-2,/,/,/,/,/,NPY-Y2 confirm=-3;NPY-Y1 counter=3;NPY-Y1 agonist 2=-8;CNGC inhibitor=-10;Y2 agonist ctr=-2
COC(=O)CNC(c1ccccc1)c1cc(Br)ccc1NS(=O)(=O)c1ccc(C)cc1 (stereo unspecified),7,4,17,11,/,/,/,/,/,
O=C(Nc1ccncc1)c1ccc2c(c1)C(=O)N(C1CCCCC1)C2=O,45*,2,1,-1,2,17,18*,5,2,
O=C(c1cc(-c2cccc(O)c2)on1)N1CCN(C(c2ccccc2)c2ccccc2)CC1,32*,1,-6,8,32,5,18*,16*,7,
O=C(/C=C/c1ccccc1Cl)Nc1ccc(Cl)cn1,-9,/,-6,9,/,/,/,/,/,
N#Cc1ccc(NC(=O)Nc2ccc(Cl)cc2)cc1,49*,-2,27,-9,34,33,23*,28*,32*,
O=C1c2ccccc2N2C(=O)c3ccccc3C2N1O (stereo unspecified),3,0,-4,-1,/,/,/,/,/,
COc1cc(/C=N/OCC(=O)NC2CCCCC2)ccc1OCc1ccccc1,-1,2,-7,-2,/,/,/,/,/,
CCOC(=O)c1cc2oc(C)cc2n1CC(=O)OC1CCCCC1,-23,6,6,14,/,/,/,/,/,
CCNC(=O)c1cc(Br)ccc1Cl,51*,0,-10,-2,6,3,0,8,9,
CC1(C)Cc2noc(N)c2C(C)(C)N1OC(=O)c1cccs1,4,2,-11,7,/,/,/,/,/,
CNCC(O)COc1cccc(OC)c1 (stereo unspecified),56*,/,24,-8,15,14,10,18*,-3,
CCC(=O)Nc1nc(-c2ccc3c(c2)CC(C)N3S(C)(=O)=O)cs1 (stereo unspecified),7,/,-13,-3,/,/,/,/,/,
Cc1ccc(-c2noc(CCCN3C(=O)c4ccccc4C3=O)n2)cc1,0,11,4,10,/,/,/,/,/,
Cc1ccsc1/C=N/NC(=O)c1ccncc1,10,/,4,-1,/,/,/,/,/,
Cc1ccc(S(=O)(=O)N(CC(=O)Nc2ccccc2C(=O)O)c2ccc(Cl)cc2)cc1,44*,/,3,4,8,4,5,20*,7,
CC1Cc2cc(-c3csc(NC(=O)Cc4cccs4)n3)ccc2N1S(C)(=O)=O (stereo unspecified),14,13,44*,15,/,/,/,/,/,NPY-Y2 confirm=0;NPY-Y1 counter=-16;NPY-Y1 agonist 2=-29;CNGC inhibitor=-18;Y2 agonist ctr=-1
CC(=O)NC12CC3CC(C1)CC(C(=O)OCC(=O)Nc1ncc(Cl)c(C)c1Cl)(C3)C2,45*,1,8,-1,3,-1,-5,3,-5,
CCc1cccc2c(/C=N/NC(=O)c3cccc(S(=O)(=O)Nc4ccccc4Cl)c3)c[nH]c12,46*,-2,-2,-9,33,27,31*,19*,26*,
O=C(NCc1cccs1)C1CC(c2ccc(Cl)cc2)=NO1 (stereo unspecified),-13,/,-10,0,/,/,/,/,/,
CC(=O)c1c(C)nc(-c2ccc(Cl)cc2)nc1N,88*,/,-10,-2,4,-2,-12,-8,-6,
CCC(C)NC(=O)c1cccc(OCc2c(C)noc2C)c1 (stereo unspecified),5,/,7,5,/,/,/,/,/,
SMILES,NPY1 pot ag,NPY Y2 blocker,NPY2 pot ag,NPY-Y1 antag,NPY-Y1 pot conf,NPY-Y2 counter,NPY-Y1 ag,NPY-Y2 ag,CNGC inh 2,others
Cc1ccc(C(=O)N(CC(=O)NC2CCCC2)Cc2cccs2)s1,-4,4,-1,4,/,/,/,/,/,
CC(NS(=O)(=O)c1ccccc1)C(=O)NCCc1ccccn1 (stereo unspecified),18,/,-3,2,/,/,/,/,/,
Cc1cccn2cc(COc3ccc(-c4ccccc4)cc3)nc12,-3,/,-4,11,/,/,/,/,/,
CCOC(=O)N1CCN(C(=O)/C(=C/c2cccs2)NC(=O)c2cccs2)CC1,43*,/,2,-1,3,-1,-6,-5,-6,
Cc1cccc(C)c1OCC(O)CNC(C)(C)C (stereo unspecified),19,1,41*,3,/,/,/,/,/,NPY-Y2 confirm=12;NPY-Y1 counter=13;NPY-Y1 agonist 2=9;CNGC inhibitor=12;Y2 agonist ctr=13*
N#C/C(=C\c1ccncc1)c1nc2ccccc2o1,8,/,-31,/,/,/,/,/,/,

# Source: PubChem (The Scripps Research Institute Molecular Screening Center)
